Paper PMC8995271 (Targeted Oncology, 2022)
Entries after “also recorded” stand apart in the source; their conditions may differ. Like-named read-outs stand apart in the source and are kept apart here.

Legend:
HER2 = conditions: read-out: half maximal inhibitory concentration for inhibiting the phosphorylation of HER2; ref [17], [23]–[26]; cited from earlier work
[1] = cited from earlier work
HER1 = conditions: read-out: half maximal inhibitory concentration for inhibiting the phosphorylation of HER1; ref [17], [23]–[26]; cited from earlier work
HER4 = conditions: read-out: half maximal inhibitory concentration for inhibiting the phosphorylation of HER4; ref [17], [23]–[26]; cited from earlier work
[2] = Paclitaxel pharmacokinetics in patients, cycle 1 day 1 and day 8; type: in vivo, human; conditions: for AUC(0-t): human, plasma, mean AUC0–24h of paclitaxel, cycle 1 day 1
[3] = Phase Ib dose-limiting toxicities and MTD determination; type: in vivo, human
[4] = Treatment-related adverse events; type: in vivo, human
[5] = system: advanced or metastatic solid tumors; test: Tumor response; type: in vivo, human
[6] = Varlitinib plasma pharmacokinetics in patients, cycle 1; type: in vivo; conditions: human, oral, mean AUC0–24h, cohorts pooled
Procedure, shortened: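 Blood samples taken in cycle 1 from patients on intermittent (4 days on/3 off) oral twice-daily varlitinib with weekly chemotherapy ± trastuzumab. Sampling was on cycle 1 day 5 at 0, 0.5, 1, 2, 5, 7 and 24 h after the varlitinib dose.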

[7] = cited from earlier work; remark: listed apart in the source
[8] = cohort A2: varlitinib 400 mg BD continuous + carboplatin + paclitaxel
[9] = cohort B (varlitinib + paclitaxel), n = 1

## CS(=O)(=O)CCNCc1ccc(-c2ccc3ncnc(Nc4ccc(OCc5cccc(F)c5)c(Cl)c4)c3c2)o1 [lapatinib]
HER2
  IC50: […]
[1]; combination of lapatinib and capecitabine
  grade 3 and 4 diarrhea rate: 12%
[1]; combination of lapatinib and letrozole
  grade 3 and 4 diarrhea rate: 8%

## CCOc1cc2ncc(C#N)c(Nc3ccc(OCc4ccccn4)c(Cl)c3)c2cc1NC(=O)/C=C/CN(C)C [neratinib, reference compound]
HER1
  IC50: 12 nM
HER2
  IC50: 39 nM
HER4
  IC50: 19 nM

## CC(=O)O[C@H]1C(=O)[C@@]2(C)[C@H]([C@H](OC(=O)c3ccccc3)[C@]3(O)C[C@H](OC(=O)[C@H](O)[C@@H](NC(=O)c4ccccc4)c4ccccc4)C(C)=C1C3(C)C)[C@]1(OC(C)=O)CO[C@@H]1C[C@@H]2O [paclitaxel, reference compound]
[2]; varlitinib 300-mg intermittent dosing cohorts (A4, B1, C1)
  AUC(0-t): 5010 ± 1860 ng·h/mL
[2]; varlitinib 400-mg intermittent dosing cohorts (A3, B2)
  AUC(0-t): 6130 ± 2050 ng·h/mL

## C[C@@H]1COC(Nc2ccc3ncnc(Nc4ccc(OCc5nccs5)c(Cl)c4)c3c2)=N1 [varlitinib]
[3]; [8]
  DLT in cycle 1 (type = number of patients): Febrile neutropenia = 3
  Number with DLTs: 3/5
[3]; cohort A3: varlitinib 400 mg BD intermittent + carboplatin + paclitaxel
  Number with DLTs: 2/4
[3]; cohort A4: varlitinib 300 mg BD intermittent + carboplatin + paclitaxel
  Number with DLTs: 2/6
[3]; cohort A (varlitinib + carboplatin + paclitaxel), n = 6 of 18
  DLT G3/4 neutropenia, patients: 33.3%
[3]; cohort B1: varlitinib 300 mg BD intermittent + weekly paclitaxel
  Number with DLTs: 0/6
[3]; cohort B2: varlitinib 400 mg BD intermittent + paclitaxel
  DLT in cycle 1 (type = number of patients): Febrile neutropenia = 1; also recorded: G3 transaminitis =1
[3]; cohort B2: varlitinib 400 mg BD intermittent + weekly paclitaxel
  Number with DLTs: 2/4
[3]; cohort B3: varlitinib 300 mg BD continuous + paclitaxel
  DLT in cycle 1 (type = number of patients): G3 diarrhea = 1
[3]; cohort B3: varlitinib 300 mg BD continuous + weekly paclitaxel
  Number with DLTs: 4/6
[3]; [9]
  DLT G3 diarrhea, patients: 6.25%
  DLT G3 transaminitis, patients: 6.25%
[3]; cohort B (varlitinib + paclitaxel), n = 3 of 16
  DLT G3/4 neutropenia, patients: 18.8%
[3]; intermittently, with weekly paclitaxel and 3-weekly subcutaneous trastuzumab 600 mg
  recommended phase II dose of varlitinib for the triplet combination: 300 mg
[4]
  all grade pneumonitis rate: 5.4%
[4]; all cohorts
  patients with reduction in left ventricular ejection fraction or cardiomyopathy: None
  treatment-related mortality: no treatment-related mortality
[4]; overall, all cohorts (n = 37)
  any grade AE diarrhea: 70.2%
  any grade AE fatigue: 67.5%
  any grade AE neutropenia: 45.9%
  grade 3 and above AE hyponatremia: 16.2%
  grade 3 and above AE hypophosphatemia: 13.5%
  grade 3 and above AE neutropenia: 40.5%
[5]; all patients, range 0.1–17.1 months
  median duration on study treatment: 3.0 months
[5]; all patients, range 0.3–17.1 months
  median PFS: 3.7 months
[5]; entire cohort, 11/37
  overall response rate: 29.7%
[5]; excluding the two subjects with non-metastatic breast cancer, 10/30
  partial response rate: 33.3%
[5]; excluding the two subjects with non-metastatic breast cancer, 13/30
  stable disease: 43.3%
[5]; patients evaluable for response, 13/31
  stable disease as best response: 41.9%
[5]; patients who achieved a partial response, range 2.2–17.1 months
  median duration on study treatment: 5.0 months
[5]; varlitinib 300 mg continuous, 1/5 evaluable
  objective responses: 20%
[5]; varlitinib 300 mg intermittent, 4/14 evaluable
  objective responses: 28.6%
[5]; varlitinib 400 mg continuous, 2/5 evaluable
  objective responses: 40%
[5]; varlitinib 400 mg intermittent, 3/6 evaluable
  objective responses: 50%
[5]; varlitinib 500 mg continuous, 1/1 evaluable
  objective responses: 100%
[6]; 300-mg intermittent dosing
  AUC(0-t): 44000 ng·h/mL
[6]; 400-mg intermittent dosing
  AUC(0-t): 75600 ng·h/mL
[2]; paclitaxel 80 mg/m^2 weekly
  effect of varlitinib on the pharmacokinetics (Cmax, AUC) of paclitaxel: Varlitinib was well tolerated and did not significantly affect the pharmacokinetics of paclitaxel
HER1
  IC50: 7 nM
HER2
  IC50: 2 nM
HER4
  IC50: 4 nM
[7]; monotherapy (ARRAY 543-103), continuous dose twice a day
  maximum tolerated dose (MTD): 500 mg
[7]; reported in other studies
  median half-life: 5 to 7 h
[7]; varlitinib in combination with 3-weekly docetaxel, phase I study
  febrile neutropenia, patients: 7%
